Screening results deposited in PubChem by Broad Institute.
T cruzi growth-1 = T. cruzi intracellular proliferation inhibitors, primary screen, cell-based, beta-gal Tulahuen parasites, NIH3T3 host, luminescence; T. cruzi beta-gal in NIH3T3, GalScreen luminescence, 90 h; inhibition, % at 8.34 µM; actives 5.9% (n = 77,000); AID 624255, 2012;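 active = mean inhibition above about 93%, with at least 55% of replicates each passing it, limit read from the data, passing the limit was not always enough; inconclusive = only one of those two conditions holds; inactive = neither condition holds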
KDM4C inh = inhibitors of GASC-1 (KDM4C) histone demethylase, primary screen, biochemical, single concentration HTS | inhibition, % at 12.5 µM | actives 0.15% (n = 96,000) | GST-KDM4C 2-372, H3K9me3 peptide, LANCE TR-FRET | Lysine-specific demethylase 4C (Homo sapiens), Q9H3R0;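 active = mean replicate inhibition above about 25%, with at least 55% of replicates also reaching it, limit read from the data, passing the limit was not always enough; inconclusive = only one of those two conditions met; inactive = neither condition met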
Target sequence (Q9H3R0 2-372 limits assumed): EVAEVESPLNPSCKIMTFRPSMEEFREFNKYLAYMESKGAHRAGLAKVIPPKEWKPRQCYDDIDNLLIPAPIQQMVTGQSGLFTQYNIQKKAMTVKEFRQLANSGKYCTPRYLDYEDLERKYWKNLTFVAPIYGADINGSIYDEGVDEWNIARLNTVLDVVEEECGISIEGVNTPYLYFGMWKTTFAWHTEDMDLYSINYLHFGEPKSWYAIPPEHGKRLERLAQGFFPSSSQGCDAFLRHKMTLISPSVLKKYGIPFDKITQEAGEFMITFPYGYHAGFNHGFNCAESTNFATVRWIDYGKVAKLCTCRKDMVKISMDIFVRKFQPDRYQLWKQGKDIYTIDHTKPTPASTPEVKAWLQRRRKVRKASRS
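Compound: one test concentration per compound; Material: GST-GASC-1 enzyme fragment 2-372; Amount: GASC-1 enzyme at 10 nM final in reaction; Also added: H3K9me3 peptide substrate, Fe(II), 2-oxoglutarate; Technique: LANCE TR-FRET; Times: 30 min demethylation and 1 h detection at room temperature.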
IDH1 mut inh = inhibitors of IDH1 R132H reductase, primary screen, biochemical, plate reader, single point | Isocitrate dehydrogenase [NADP] cytoplasmic (Homo sapiens), O75874 | diaphorase/resazurin fluorescence, 60 min | inhibition, % at 10 µM | actives 0.18% (n = 70,000) | AID 624101, 2012; in the data active = inhibition above about 34%; inconclusive = no clear call, values can overlap the other calls; inactive = below about 11%;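 note: 0% = DMSO and 100% = no enzyme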
T cruzi growth-2 = T. cruzi intracellular proliferation inhibitors, confirmation, cell-based, NIH3T3 host, beta-gal parasite, luminescence, cherry-pick | inhibition, % at 8.35 µM | T. cruzi beta-gal in NIH3T3, GalScreen luminescence, 90 h | actives 72% (n = 5,600) | AID 651739, 2012 | shares compounds with T cruzi growth-1;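 active = mean replicate inhibition above about 95% and at least 55% of replicates individually reaching it, limit read from the data; inconclusive = only one of the two criteria is met; inactive = neither criterion is met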
T cruzi growth-3 = inhibitors of intracellular T. cruzi replication, confirmation, NIH3T3 host cells, beta-gal parasites, cherry-pick, set 2; inhibition, % at 2.09 µM; actives 21% (n = 5,600); T. cruzi beta-gal in NIH3T3, GalScreen luminescence, 90 h; shares compounds with T cruzi growth-1; AID 651740, 2012;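 active = mean inhibition above about 95%, with at least 55% of replicates also reaching it, limit read from the data; inconclusive = meets just one of the two conditions; inactive = meets neither condition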;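 note: plate controls were neutral control median for no effect and positive control median for full effect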
3T3 cytotox = cytotoxicity in mouse NIH/3T3 fibroblasts, confirmation, cytotoxicity control for T. cruzi proliferation inhibitor project, cell-based, cherry-pick, single point. shares compounds with T cruzi growth-1. cytotoxicity (signal decrease), % at 8.35 µM. NIH/3T3 viability, CellTiter-Glo ATP luminescence, 90 h. actives 14% (n = 5,600);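 active = mean signal decrease across replicates above about 35% based on untreated-well scatter, with enough replicates individually passing, limit read from the data; inconclusive = no rule stated though some were filed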;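 note: 0% = median of neutral control wells and 100% = median of positive control wells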
NIH3T3 tox 2 = NIH/3T3 fibroblast cytotoxicity, confirmation, cytotoxicity control, cell-based, cherry-pick, single point, set 2 | inhibition, % at 24.9 µM | NIH/3T3 viability, CellTiter-Glo ATP luminescence, 90 h | shares compounds with T cruzi growth-1 | actives 56% (n = 5,600) | AID 651744, 2012;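 active = mean loss of cell viability signal at or above a set limit, and enough replicates individually reaching it; inconclusive = meets only the mean limit or only the replicate share; inactive = meets neither condition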;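 note: 0% = median of neutral control wells and 100% = median of positive control wells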
* marks the source's active call; other numbers are inactive results; ? = inconclusive; . = not tested or not shown. Only a selection was taken, and hits are over-represented in it overall.

SMILES	T cruzi growth-1	KDM4C inh	IDH1 mut inh	T cruzi growth-2	T cruzi growth-3	3T3 cytotox	NIH3T3 tox 2
Cc1cc(Cl)c(S(=O)(=O)Nc2cccc(Br)c2)cc1OCC(N)=O	.	.	0	.	.	.	.
CN1c2ccc(Br)cc2[C@H]2[C@H](CCN2S(=O)(=O)c2cccc(F)c2)[C@@H]1CO	117*	1	.	103*	89	34	23
Cc1ccnc(NS(=O)(=O)c2ccc(NC(=O)c3cc4c(s3)CCCC4)cc2)n1	.	.	1	.	.	.	.
C[C@@H]1CCCCO[C@H](CN(C)C(=O)Nc2ccc(C(F)(F)F)cc2)[C@H](C)CN([C@H](C)CO)C(=O)c2cc(NS(=O)(=O)c3cccs3)ccc2O1	98*	-1	-2	103*	112*	15	-1
C[C@H]1CN([C@@H](C)CO)S(=O)(=O)c2ccc(C#CC3CC3)cc2O[C@H]1CN(C)Cc1ccccc1F	106*	14	-1	106*	77	11	107*
COc1cccc(NC(=O)N(C)C[C@H]2Oc3ncc(C#Cc4ccncc4)cc3C(=O)N([C@@H](C)CO)C[C@@H]2C)c1	.	0	2	.	.	.	.
C[C@H](CO)N1C[C@H](C)[C@@H](CN(C)C(=O)NC2CCCCC2)Oc2cc(C#Cc3ccc(F)cc3)ccc2S1(=O)=O	87	-1	.	.	.	.	.
Cc1ccccc1-c1ccc([C@@H]2[C@@H](CO)N3CCCCN(C(=O)Nc4ccccc4)C[C@@H]23)cc1	71	-3	.	.	.	.	.
C[C@@H]1CN([C@H](C)CO)C(=O)c2cc(NC(=O)c3ccncc3)ccc2O[C@@H](C)CCCCO[C@@H]1CN(C)Cc1ccc(C(F)(F)F)cc1	109*	1	-1	109*	52	8	26*
Cc1cccc(S(=O)(=O)N2C[C@H]3[C@@H](c4ccccc42)[C@H](CO)N3CC2CCCC2)c1	?	2	.	112*	72	7	?
CCN(CC(=O)Nc1cc([N+](=O)[O-])ccc1C)S(=O)(=O)c1ccc2ccccc2c1	.	.	0	.	.	.	.
O=C(CC1NC2CCCCC2NC1=O)Nc1ccc2c(c1)OCCO2 (stereo unspecified)	.	.	1	.	.	.	.
C[C@@H]1CN([C@H](C)CO)C(=O)c2cccc(NC(=O)C3CC3)c2O[C@H]1CN(C)Cc1ccc(C(=O)Nc2ccccc2N)cc1	102*	2	.	110*	93	6	30*
COC(=O)c1c(NC(=O)c2ccc(NS(C)(=O)=O)cc2)sc2c1CCCC2	.	.	0	.	.	.	.
COc1cccc(NC(=O)N(C)C[C@@H]2Oc3ncc(C#Cc4ccc(F)cc4)cc3C(=O)N([C@@H](C)CO)C[C@H]2C)c1	113*	-2	.	112*	111*	31	14
Cc1c(C(=O)Nc2sc3c(c2C(=O)NC2CCS(=O)(=O)C2)CCCC3)oc2ccccc12 (stereo unspecified)	.	.	2	.	.	.	.
C[C@H]1CCCCO[C@H](CN(C)S(=O)(=O)c2ccc(F)cc2)[C@@H](C)CN([C@@H](C)CO)C(=O)c2cc(NS(=O)(=O)c3ccc(Cl)cc3)ccc2O1	99*	-1	-1	98*	94	2	-9
COc1ccc(C)cc1N(CC(=O)Nc1ccccc1C(F)(F)F)S(C)(=O)=O	.	.	0	.	.	.	.
Cc1ccccc1-c1ccc([C@@H]2[C@@H](CO)N3CCCCN(C(=O)Nc4ccc(F)cc4)C[C@H]23)cc1	83	-1	.	.	.	.	.
Cn1cnc(S(=O)(=O)N2CCCCN3[C@@H](CO)[C@H](c4ccc(-c5ccccc5F)cc4)[C@@H]3C2)c1	31	0	.	.	.	.	.
C[C@H]1CCCCO[C@H](CN(C)C(=O)CCCN(C)C)[C@@H](C)CN([C@@H](C)CO)C(=O)c2cc(NS(=O)(=O)c3cccs3)ccc2O1	.	1	2	.	.	.	.
CO[C@@H]1CN(C)C(=O)c2ccc(NC(=O)Cc3ccccc3)cc2OC[C@@H](C)N(CCc2ccccc2)C[C@H]1C	99*	0	0	100*	104*	-4	11
CCOC(=O)c1c(C)sc2c(C)c(C)[nH]c12	.	.	-4	.	.	.	.
C[C@@H]1CN([C@H](C)CO)C(=O)c2cc(NS(=O)(=O)c3cccs3)ccc2O[C@@H]1CN(C)C	38	0	1	.	.	.	.
Cn1cnc(S(=O)(=O)N2CCCCN3[C@H](CO)[C@@H](c4ccc(-c5ccccc5F)cc4)[C@@H]3C2)c1	49	-1	.	.	.	.	.
SMILES	T cruzi growth-1	KDM4C inh	IDH1 mut inh	T cruzi growth-2	T cruzi growth-3	3T3 cytotox	NIH3T3 tox 2
COc1ccc(-c2ccc3c(c2)O[C@@H](CN(C)C(=O)Nc2ccccc2F)[C@@H](C)CN([C@@H](C)CO)S3(=O)=O)cc1	80	-1	-1	.	.	.	.
COc1ccc(NC(=O)Nc2ccc3c(c2)C(=O)N([C@H](C)CO)C[C@@H](C)[C@H](CN(C)C(=O)NC2CCCCC2)OCCCC[C@@H](C)O3)cc1	100*	1	.	107*	68	-24	-28
CCOc1ccccc1C(=O)Nc1ccc(S(=O)(=O)Nc2ccccn2)cc1	.	.	0	.	.	.	.
O=c1[nH]c(CSc2nnc(-c3cccnc3)n2-c2ccccc2)nc2ccccc12	.	.	0	.	.	.	.
O=C(Nc1ccccc1C(=O)O)c1cccc(NS(=O)(=O)c2ccc(Cl)cc2)c1	.	.	-1	.	.	.	.
C[C@@H]1CCCCO[C@@H](CN(C)S(=O)(=O)c2ccc(F)cc2)[C@@H](C)CN([C@@H](C)CO)C(=O)c2cc(NS(=O)(=O)c3ccccc3)ccc2O1	51	1	0	.	.	.	.
C[C@H](CO)N1C[C@H](C)[C@H](CN(C)Cc2ccccc2)Oc2cc(-c3ccccc3)ccc2S1(=O)=O	113*	-3	-1	105*	81	6	106*
COc1ccc(NC(=O)Cc2coc3c(C)c(C)ccc23)c(OC)c1	.	.	-1	.	.	.	.
CCOC(=O)c1c(NC(=O)CCN2CCC(C)CC2)sc2c1CC(C)(C)OC2	.	.	0	.	.	.	.
COc1ccc(S(=O)(=O)N(C)C[C@@H]2OCCCC[C@@H](C)Oc3ccc(NS(=O)(=O)c4ccc(F)cc4)cc3C(=O)N([C@@H](C)CO)C[C@H]2C)cc1	101*	-2	.	103*	65	-31	-6
CS(=O)(=O)Nc1ccc2c(c1)[C@@H]1C[C@@H](CC(=O)N3CCc4ccccc4C3)O[C@@H](CO)[C@@H]1O2	.	2	0	.	.	.	.
Cc1noc(C)c1S(=O)(=O)Nc1ccc2c(c1)C(=O)N([C@H](C)CO)C[C@H](C)[C@@H](CN(C)Cc1ccc(C(F)(F)F)cc1)OCCCC[C@H](C)O2	100*	-2	.	110*	107*	6	105*
